In ChEMBL document CHEMBL1145426, “Albumin binding of short cationic antimicrobial micropeptides and its influence on the in vitro bactericidal effect” (J Med Chem, 2007) one finds MIC and Kd data, which are given here for 9 compounds.

The structures appear in SMILES notation. ≈ marks a conversion by molar mass, not a printed value. Where a SMILES comes first, the peptide text is derived from it. [ ]: non-standard residue; d: D form. The star is where a group is joined. Bip = N[C@@H](Cc1ccc(-c2ccccc2)cc1)C(=O)O; NHPhenethyl = c1ccc(CCN*)cc1; NHBn = c1ccc(CN*)cc1; NHiPr = CC(C)N*

The MIC is the smallest concentration in the dilution series that meets the test's criterion for growth inhibition. As usually defined, the Kd is the equilibrium constant for the complex coming apart.

One test deals with Staphylococcus aureus. Description: Antibacterial activity against Staphylococcus aureus ATCC 25923 in presence of HSA 1 by microdilution method. Format: functional. The essentials: (§1)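 Standard broth microdilution MIC against S. aureus ATCC 25923 with albumin in the assay at 0.55 mM. Albumin grades: BSA I, essentially fatty acid and globulin free, ≥99%. BSA II ≥96%. HSA I, essentially fatty acid free, ~99%. HSA II ≥96%. Run in duplicate.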
In general terms: Broth dilution looks for growth in wells or tubes with falling amounts of substance.
Regarding `CC(C)NC(=O)[C@H](CCCNC(=N)N)NC(=O)[C@H](Cc1ccc(-c2ccccc2)cc1)NC(=O)[C@@H](N)CCCNC(=N)N` (H-Arg-[Bip]-Arg-NHiPr), the minimum inhibitory concentration (MIC) stood at 113 µg/mL.

`N=C(N)NCCC[C@H](NC(=O)[C@H](Cc1ccc(-c2ccccc2)cc1)NC(=O)[C@@H](N)CCCNC(=N)N)C(=O)N(Cc1ccccc1)Cc1ccccc1`: the minimum inhibitory concentration (MIC) amounted to 6 µg/mL.

With `N=C(N)NCCC[C@H](NC(=O)[C@H](Cc1ccc(-c2ccccc2)cc1)NC(=O)[C@@H](N)CCCNC(=N)N)C(=O)NCc1ccccc1` (H-Arg-[Bip]-Arg-NHBn), the MIC was 40 µg/mL.

Molecular target in another test: not listed separately
Description: Binding affinity to HSA 1 by isothermal titration calorimetry. Also noted: species or system Homo sapiens. The essentials: (§2)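 ITC at 25 °C with 1 mL cell. Peptide (2.1 mM) injected in 20 aliquots of 5 µL, 400 s apart, into stirred (200 rpm) albumin (0.11 mM) in 50 mM Tris-HCl, 10 mM CaCl₂, pH 8.2. Dilution heats from peptide-into-buffer titrations were subtracted. First injection excluded. Isotherm fitted to a one-site model; KD = 1/Ka.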
On the technique in general: Isothermal titration calorimetry measures the heat released or taken up as one component is titrated into another.
`CC(C)NC(=O)[C@H](CCCNC(=N)N)NC(=O)[C@H](Cc1ccc(-c2ccccc2)cc1)NC(=O)[C@@H](N)CCCNC(=N)N` (H-Arg-[Bip]-Arg-NHiPr) showed an equilibrium dissociation constant (Kd) of 10.8 µM.

`N=C(N)NCCC[C@H](NC(=O)[C@H](Cc1ccc(-c2ccccc2)cc1)NC(=O)[C@@H](N)CCCNC(=N)N)C(=O)N(Cc1ccccc1)Cc1ccccc1`: binding was characterised by a dissociation constant (Kd) of 10.4 µM.

The compound `N=C(N)NCCC[C@H](NC(=O)[C@H](Cc1ccc(-c2ccccc2)cc1)NC(=O)[C@@H](N)CCCNC(=N)N)C(=O)NCc1ccccc1` (H-Arg-[Bip]-Arg-NHBn) registered a dissociation constant Kd of 15.7 µM.

Another test concerns Staphylococcus aureus. Description: Antibacterial activity against Staphylococcus aureus ATCC 25923 by microdilution method. The class given is functional. The method in brief:
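Standard broth microdilution MIC against S. aureus ATCC 25923, without albumin. Run in triplicate.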
`N=C(N)NCCC[C@H](NC(=O)[C@H](Cc1ccc(-c2ccccc2)cc1)NC(=O)[C@@H](N)CCCNC(=N)N)C(=O)NCCCc1ccccc1` registered an MIC of 2 µg/mL (≈ 2.98 µM).

As for `CC(C)NC(=O)[C@H](CCCNC(=N)N)NC(=O)[C@H](Cc1ccc(-c2ccccc2)cc1)NC(=O)[C@@H](N)CCCNC(=N)N` (H-Arg-[Bip]-Arg-NHiPr), the lowest concentration to inhibit growth (MIC) was 47 µg/mL (≈ 79 µM).

On to `CN(Cc1ccccc1)C(=O)[C@H](CCCNC(=N)N)NC(=O)[C@H](Cc1ccc(-c2ccccc2)cc1)NC(=O)[C@@H](N)CCCNC(=N)N`, for which the MIC was determined as 7 µg/mL (≈ 10.7 µM).

With `N=C(N)NCCC[C@H](NC(=O)[C@H](Cc1ccc(-c2ccccc2)cc1)NC(=O)[C@@H](N)CCCNC(=N)N)C(=O)N(Cc1ccccc1)Cc1ccccc1`, the minimal inhibitory concentration (MIC) came to 2 µg/mL (≈ 2.73 µM).

On to `N=C(N)NCCC[C@H](NC(=O)[C@H](Cc1ccc(-c2ccccc2)cc1)NC(=O)[C@@H](N)CCCNC(=N)N)C(=O)NCc1ccccc1` (H-Arg-[Bip]-Arg-NHBn), for which the MIC amounted to 5 µg/mL (≈ 7.78 µM).

`C[C@@H](CNC(=O)[C@H](CCCNC(=N)N)NC(=O)[C@H](Cc1ccc(-c2ccccc2)cc1)NC(=O)[C@@H](N)CCCNC(=N)N)c1ccccc1` came in with an MIC of 4 µg/mL (≈ 5.96 µM).

As to `C[C@H](CNC(=O)[C@H](CCCNC(=N)N)NC(=O)[C@H](Cc1ccc(-c2ccccc2)cc1)NC(=O)[C@@H](N)CCCNC(=N)N)c1ccccc1`, the lowest concentration to inhibit growth (MIC) was 4 µg/mL (≈ 5.96 µM).

Regarding `CCN(Cc1ccccc1)C(=O)[C@H](CCCNC(=N)N)NC(=O)[C@H](Cc1ccc(-c2ccccc2)cc1)NC(=O)[C@@H](N)CCCNC(=N)N`, the MIC was 5 µg/mL (≈ 7.45 µM).

Regarding `N=C(N)NCCC[C@H](NC(=O)[C@H](Cc1ccc(-c2ccccc2)cc1)NC(=O)[C@@H](N)CCCNC(=N)N)C(=O)NCCc1ccccc1` (H-Arg-[Bip]-Arg-NHPhenethyl), it took 4 µg/mL (≈ 6.09 µM) to inhibit growth (MIC).

For the next test, the system named is Staphylococcus aureus. Description: Antibacterial activity against Staphylococcus aureus ATCC 25923 in presence of BSA 2 by microdilution method. Format: functional. The method in brief:
as §1
For the compound `CC(C)NC(=O)[C@H](CCCNC(=N)N)NC(=O)[C@H](Cc1ccc(-c2ccccc2)cc1)NC(=O)[C@@H](N)CCCNC(=N)N` (H-Arg-[Bip]-Arg-NHiPr), the MIC was 80 µg/mL.

In the case of `N=C(N)NCCC[C@H](NC(=O)[C@H](Cc1ccc(-c2ccccc2)cc1)NC(=O)[C@@H](N)CCCNC(=N)N)C(=O)N(Cc1ccccc1)Cc1ccccc1`, the MIC was found to be 6 µg/mL.

In the case of `N=C(N)NCCC[C@H](NC(=O)[C@H](Cc1ccc(-c2ccccc2)cc1)NC(=O)[C@@H](N)CCCNC(=N)N)C(=O)NCc1ccccc1` (H-Arg-[Bip]-Arg-NHBn), the MIC stood at 30 µg/mL.

The next test relates to Staphylococcus aureus. Description: Antibacterial activity against Staphylococcus aureus ATCC 25923 in presence of BSA 1 by microdilution method. The class given is functional. The essentials:
as §1
As for `N=C(N)NCCC[C@H](NC(=O)[C@H](Cc1ccc(-c2ccccc2)cc1)NC(=O)[C@@H](N)CCCNC(=N)N)C(=O)NCCCc1ccccc1`, the minimal inhibitory concentration (MIC) stood at 25 µg/mL.

For `CC(C)NC(=O)[C@H](CCCNC(=N)N)NC(=O)[C@H](Cc1ccc(-c2ccccc2)cc1)NC(=O)[C@@H](N)CCCNC(=N)N` (H-Arg-[Bip]-Arg-NHiPr), the MIC was 110 µg/mL.

With `CN(Cc1ccccc1)C(=O)[C@H](CCCNC(=N)N)NC(=O)[C@H](Cc1ccc(-c2ccccc2)cc1)NC(=O)[C@@H](N)CCCNC(=N)N`, the minimal inhibitory concentration (MIC) was 38 µg/mL.

As for `N=C(N)NCCC[C@H](NC(=O)[C@H](Cc1ccc(-c2ccccc2)cc1)NC(=O)[C@@H](N)CCCNC(=N)N)C(=O)N(Cc1ccccc1)Cc1ccccc1`, the minimal inhibitory concentration (MIC) was determined as 13 µg/mL.

Regarding `N=C(N)NCCC[C@H](NC(=O)[C@H](Cc1ccc(-c2ccccc2)cc1)NC(=O)[C@@H](N)CCCNC(=N)N)C(=O)NCc1ccccc1` (H-Arg-[Bip]-Arg-NHBn), the MIC was 47 µg/mL.

On to `C[C@@H](CNC(=O)[C@H](CCCNC(=N)N)NC(=O)[C@H](Cc1ccc(-c2ccccc2)cc1)NC(=O)[C@@H](N)CCCNC(=N)N)c1ccccc1`, for which the MIC was 31 µg/mL.

Regarding `C[C@H](CNC(=O)[C@H](CCCNC(=N)N)NC(=O)[C@H](Cc1ccc(-c2ccccc2)cc1)NC(=O)[C@@H](N)CCCNC(=N)N)c1ccccc1`, the MIC was determined as 31 µg/mL.

For the compound `CCN(Cc1ccccc1)C(=O)[C@H](CCCNC(=N)N)NC(=O)[C@H](Cc1ccc(-c2ccccc2)cc1)NC(=O)[C@@H](N)CCCNC(=N)N`, the MIC turned out to be 38 µg/mL.

Regarding `N=C(N)NCCC[C@H](NC(=O)[C@H](Cc1ccc(-c2ccccc2)cc1)NC(=O)[C@@H](N)CCCNC(=N)N)C(=O)NCCc1ccccc1` (H-Arg-[Bip]-Arg-NHPhenethyl), the MIC came out at 47 µg/mL.

A further test concerns Staphylococcus aureus. Description: Antibacterial activity against Staphylococcus aureus ATCC 25923 in presence of HSA 2 by microdilution method. The class given is functional. The essentials:
as §1
On to `CC(C)NC(=O)[C@H](CCCNC(=N)N)NC(=O)[C@H](Cc1ccc(-c2ccccc2)cc1)NC(=O)[C@@H](N)CCCNC(=N)N` (H-Arg-[Bip]-Arg-NHiPr), for which the minimum inhibitory concentration (MIC) is 100 µg/mL.

With `N=C(N)NCCC[C@H](NC(=O)[C@H](Cc1ccc(-c2ccccc2)cc1)NC(=O)[C@@H](N)CCCNC(=N)N)C(=O)N(Cc1ccccc1)Cc1ccccc1`, the minimal inhibitory concentration (MIC) was 11 µg/mL.

Turning to `N=C(N)NCCC[C@H](NC(=O)[C@H](Cc1ccc(-c2ccccc2)cc1)NC(=O)[C@@H](N)CCCNC(=N)N)C(=O)NCc1ccccc1` (H-Arg-[Bip]-Arg-NHBn), the minimum inhibitory concentration (MIC) was determined as 80 µg/mL.

Molecular target in another test: not listed separately
Description: Binding affinity to BSA 1 by isothermal titration calorimetry. Also noted: species or system Bos taurus. The method in brief: as §2
As to `N=C(N)NCCC[C@H](NC(=O)[C@H](Cc1ccc(-c2ccccc2)cc1)NC(=O)[C@@H](N)CCCNC(=N)N)C(=O)NCCCc1ccccc1`, binding was put at a Kd of 22.2 µM.

`CC(C)NC(=O)[C@H](CCCNC(=N)N)NC(=O)[C@H](Cc1ccc(-c2ccccc2)cc1)NC(=O)[C@@H](N)CCCNC(=N)N` (H-Arg-[Bip]-Arg-NHiPr) gave a Kd of 14.1 µM.

With `CN(Cc1ccccc1)C(=O)[C@H](CCCNC(=N)N)NC(=O)[C@H](Cc1ccc(-c2ccccc2)cc1)NC(=O)[C@@H](N)CCCNC(=N)N`, binding was characterised by a dissociation constant (Kd) of 6.7 µM.

With `N=C(N)NCCC[C@H](NC(=O)[C@H](Cc1ccc(-c2ccccc2)cc1)NC(=O)[C@@H](N)CCCNC(=N)N)C(=O)N(Cc1ccccc1)Cc1ccccc1`, the Kd is 10 µM.

In turn, `N=C(N)NCCC[C@H](NC(=O)[C@H](Cc1ccc(-c2ccccc2)cc1)NC(=O)[C@@H](N)CCCNC(=N)N)C(=O)NCc1ccccc1` (H-Arg-[Bip]-Arg-NHBn) returned a Kd of 4.3 µM.

`C[C@@H](CNC(=O)[C@H](CCCNC(=N)N)NC(=O)[C@H](Cc1ccc(-c2ccccc2)cc1)NC(=O)[C@@H](N)CCCNC(=N)N)c1ccccc1` yielded an equilibrium dissociation constant (Kd) of 12.2 µM.

`C[C@H](CNC(=O)[C@H](CCCNC(=N)N)NC(=O)[C@H](Cc1ccc(-c2ccccc2)cc1)NC(=O)[C@@H](N)CCCNC(=N)N)c1ccccc1` returned a Kd of 12.4 µM.

`CCN(Cc1ccccc1)C(=O)[C@H](CCCNC(=N)N)NC(=O)[C@H](Cc1ccc(-c2ccccc2)cc1)NC(=O)[C@@H](N)CCCNC(=N)N`: the Kd was 17.3 µM.

Turning to `N=C(N)NCCC[C@H](NC(=O)[C@H](Cc1ccc(-c2ccccc2)cc1)NC(=O)[C@@H](N)CCCNC(=N)N)C(=O)NCCc1ccccc1` (H-Arg-[Bip]-Arg-NHPhenethyl), binding was put at a Kd of 11.1 µM.

Molecular target in the next test: not listed separately
Description: Binding affinity to BSA 2 by isothermal titration calorimetry. Also noted: species or system Bos taurus. The essentials:
as §2
For the compound `CC(C)NC(=O)[C@H](CCCNC(=N)N)NC(=O)[C@H](Cc1ccc(-c2ccccc2)cc1)NC(=O)[C@@H](N)CCCNC(=N)N` (H-Arg-[Bip]-Arg-NHiPr), the dissociation constant Kd turned out to be 14.5 µM.

For the compound `N=C(N)NCCC[C@H](NC(=O)[C@H](Cc1ccc(-c2ccccc2)cc1)NC(=O)[C@@H](N)CCCNC(=N)N)C(=O)N(Cc1ccccc1)Cc1ccccc1`, binding was put at a Kd of 12.3 µM.

The compound `N=C(N)NCCC[C@H](NC(=O)[C@H](Cc1ccc(-c2ccccc2)cc1)NC(=O)[C@@H](N)CCCNC(=N)N)C(=O)NCc1ccccc1` (H-Arg-[Bip]-Arg-NHBn) yielded a Kd of 13 µM.

Molecular target in another test: not listed separately
Description: Binding affinity to HSA 2 by isothermal titration calorimetry. Also noted: species or system Homo sapiens. The essentials: as §2
`CC(C)NC(=O)[C@H](CCCNC(=N)N)NC(=O)[C@H](Cc1ccc(-c2ccccc2)cc1)NC(=O)[C@@H](N)CCCNC(=N)N` (H-Arg-[Bip]-Arg-NHiPr) gave a Kd of 18.2 µM.

`N=C(N)NCCC[C@H](NC(=O)[C@H](Cc1ccc(-c2ccccc2)cc1)NC(=O)[C@@H](N)CCCNC(=N)N)C(=O)N(Cc1ccccc1)Cc1ccccc1` showed a Kd of 15.9 µM.

Turning to `N=C(N)NCCC[C@H](NC(=O)[C@H](Cc1ccc(-c2ccccc2)cc1)NC(=O)[C@@H](N)CCCNC(=N)N)C(=O)NCc1ccccc1` (H-Arg-[Bip]-Arg-NHBn), binding was characterised by a dissociation constant (Kd) of 15.5 µM.
